This is a sample that favours compounds with a hit; in the whole collection about 2.4% have one here.
Neddyl block: cullin neddylation inhibition | TR-FRET cullin neddylation, biochemical | inhibition, % at 25 µM | 360,000 tested, 0.58% active | AID 651699; in the data active = inhibition above about 36%
HNF4A DNA FP: change in binding of human HNF4 alpha to DNA. 360,000 tested, 0.3% active. HNF4a-FITC DNA binding, fluorescence polarization, 1 h. activity change, % at 10 µM; in the data active = activity change above about 30%, passing the limit was not always enough
Target sequence (P41235 whole entry, looked up): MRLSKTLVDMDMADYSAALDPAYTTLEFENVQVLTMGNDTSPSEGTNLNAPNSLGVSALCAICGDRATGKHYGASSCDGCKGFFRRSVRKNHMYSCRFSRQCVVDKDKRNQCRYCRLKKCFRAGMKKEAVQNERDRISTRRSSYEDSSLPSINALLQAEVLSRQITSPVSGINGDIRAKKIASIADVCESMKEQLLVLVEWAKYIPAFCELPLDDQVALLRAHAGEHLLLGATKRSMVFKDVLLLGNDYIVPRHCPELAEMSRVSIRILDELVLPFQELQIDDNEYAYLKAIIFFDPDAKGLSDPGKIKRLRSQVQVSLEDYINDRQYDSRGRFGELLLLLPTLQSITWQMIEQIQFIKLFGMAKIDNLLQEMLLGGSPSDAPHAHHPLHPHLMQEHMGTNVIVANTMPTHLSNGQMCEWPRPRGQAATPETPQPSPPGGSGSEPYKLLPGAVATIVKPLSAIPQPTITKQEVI
TbMetRS inhib: Trypanosoma brucei MetRS inhibition | purified T. brucei MetRS, ATP depletion, Kinase-Glo luminescence | inhibition, % at 11.9 µM | 360,000 tested, 0.4% active | AID 624268;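 active = inhibition above a per-plate cutoff of the control wells' mean inhibition plus 3 SD, cut at about 5.5% in these data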;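 note: 0% = DMSO wells median and 100% = median of wells with control inhibitor compound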
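Test system – parasite MetRS enzyme · Reagent – substrates ATP, L-methionine and bulk Escherichia coli tRNA · Doses – 11.9 µM compound single dose, 0.9% DMSO · Times – 15 min enzyme-compound preincubation, 2 h reaction, 10 min detection, 25 °C · Signal – Kinase-Glo luminescence, ATP depletion format · Controls – DMSO-only wells as low control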
CSN inh: inhibitors of human CSN-mediated cullin deneddylation. AID 651999. Q92905. Purified CSN, SCF-Nedd8-OG deneddylation, fluorescence polarization. 360,000 tested, 0.38% active. inhibition, % at 12.5 µM;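 active = pattern-corrected inhibition above about 35%, with an unprinted fluorescence ratio check between 0.5 and 1.5, limit read from the data, passing the limit was not always enough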;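 note: 0% = enzyme with substrate and 100% = substrate without enzyme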
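Material: human Csn5 produced in HEK293T cells; Input: enzyme 0.24 nM; Reagent: SCFSkp2-Nedd8OG substrate at 10 nM final; Dosing: 12.5 µM compound; Incubation: 90 min reaction at room temperature; Detection: fluorescence polarization of the substrate; Evaluation: % inhibition of substrate cleavage by Csn5; Control set: substrate-only high control, full reaction low control.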
Rpn11 inh: blocks the human proteasome subunit Rpn11 | O00487 | human 26S proteasome, Ub4-pepOG fluorescence polarization; 20S core pre-blocked with epoxomicin | inhibition, % at 20 µM | 360,000 tested, 0.59% active | AID 588493;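 active = inhibition at 20 µM, scaled to each plate's controls, above about 33%, limit read from the data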
PREPL inhibitor: inhibits the human prolyl oligopeptidase-like enzyme. 320,000 tested, 0.68% active. recombinant PREPL, fluorescence polarization activity-based probe. AID 2751. inhibition, % at 5.96 µM; in the data active = inhibition above about 43%;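 note: 0% = enzyme with DMSO and 100% = wells lacking enzyme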
* = called active by the depositor; / = not tested or not shown.

SMILES	Neddyl block	HNF4A DNA FP	TbMetRS inhib	CSN inh	Rpn11 inh	PREPL inhibitor
CC(C)OCCCNC(=O)c1c(N)n(/N=C/c2cccs2)c2nc3ccccc3nc12	/	4	-1	41*	4	-11
S=C(Nc1ccc(Cl)cc1)N1CCOCC1	-5	2	0	42*	4	0
O=C(N/N=C/c1c(O)n(-c2ccc(Cl)cn2)c(=O)c2ccccc12)C1CC1	8	13	1	1	28	-5
CS(=O)(=O)n1nc(-c2ccc(Cl)cc2)nc1N	0	0	0	-13	1	-15
COc1ccc(C=C(c2nc3ccccc3s2)c2nc3ccccc3s2)cc1O	-1	13	0	4	18	31
Cc1ccc(C(=O)Nc2scc(-c3ccccc3)c2C(=O)O)cc1	41*	0	1	1	-3	-1
CC1(C)Oc2ccc3ccc(=O)oc3c2CC1O (centres undefined)	55*	-2	2	2	-3	-1
CC(C)C(=O)N1CCC1(C)C(=O)NCc1ccc(F)cc1Cl (centres undefined)	1	3	-1	-3	-5	/
CC1(C(=O)Nc2ccc(Cl)c(Cl)c2)CCN1C(=O)CCC1CCCC1 (centres undefined)	1	1	0	0	1	/
CCOC(=O)C(Cc1ccccc1)NC(=O)Cn1nnc(-c2ccccc2)n1 (centres undefined)	6	39*	0	-4	5	11
COc1ccc(N2Cc3ccc(C(=O)N/N=C\c4ccc(O)cc4O)cc3C2)cc1	/	/	/	/	/	22
Cc1ccc(-n2ncc3c(NCCCN4CCCC4=O)ncnc32)c(C)c1	21	1	-1	0	0	-4
Cn1c(NCCc2ccncc2)nc2cc(-c3cccc(C(F)(F)F)c3)sc2c1=O	-101	1	0	-3	-8	/
CC(=O)N1CCCc2cc(S(=O)(=O)CCC(=O)Nc3cccc(C)c3C)ccc21	-5	1	0	2	-3	8
CC1(C)Cc2c(c(N3CCOCC3)nc3sc(-c4ccc(C(=O)O)o4)c(N)c23)CO1	/	85*	0	62*	/	6
O=C(C1=C[C@H](c2ccc(C(F)(F)F)cc2)C[C@H](OCCCCO)O1)N1CCN(Cc2ccccc2)CC1	-12	-2	0	-4	20	21
Cc1cccc(C)c1-n1nnnc1C1(C)CCC(=O)N1CC(F)(F)F (centres undefined)	6	1	-1	3	/	/
COc1ccc(CCN(C(=S)Nc2ccccc2)C2CC(=O)N(c3ccccc3)C2=O)cc1 (centres undefined)	1	2	16*	-3	-2	4
Cc1c(Cl)cccc1NC(=O)CNC(=O)c1cn(-c2ccccc2)nc1-c1cccnc1	11	3	31*	2	13	-44
COc1ccc(NC(=O)CNC(=O)Cc2cccc3ccccc23)cc1	2	-4	0	37*	0	13
Cc1cccc(OCC(=O)Nc2ccc3c4c(cccc24)CC3)c1C	-13	3	0	1	0	0
COc1ccc2c(c1C)CCC(C)(C#N)C2=O (centres undefined)	-10	0	-1	1	-1	/
O=c1ccc2cc3c4c(c2o1)CCCN4CCC3	50*	-113	1	-7	-183	23
C(=N\Nc1nc2ccccc2[nH]1)/c1ccccn1	-1	5	-2	-3	-2	/
Cc1occc1C(=O)N/N=C/c1ccc(N(C)C)cc1	39*	2	-3	2	-7	7
SMILES	Neddyl block	HNF4A DNA FP	TbMetRS inhib	CSN inh	Rpn11 inh	PREPL inhibitor
O=C(O)c1ccc(S(=O)(=O)NCC2CCCCC2)cc1	-10	72*	0	-3	-8	/
O=C(CSc1ccc2nnc(-c3ccccn3)n2n1)Nc1ccccc1	2	-15	0	1	1	-31
O=S1(=O)NC(C2CC2c2ccccc2)CCO1 (centres undefined)	4	0	0	1	-2	-11
O=C(COc1ccccc1)N[C@@H]1c2ccccc2CC[C@@H]1O	1	-1	-1	57*	-2	/
O=Cc1ccc2oc3nc4n(c(=O)c3c(=O)c2c1)CCCS4	-17	-32	-1	45*	/	4
COc1ccc(-n2nc(C(=O)Nc3ccc(OC)c(OC)c3)c3c4ccccc4n(C)c3c2=O)cc1	32	-2	0	48*	-2	8
O=[N+]([O-])c1ccc(N/N=C\c2ccccc2OCc2ccccc2)cc1	-23	27	1	16	37	11
CCOC(=O)C1=C(C)NC(=O)NC1c1ccc(OC(=O)c2ccco2)c(OC)c1 (centres undefined)	-6	1	0	4	1	67*
CCN(CC)CCN(Cc1cc2cc3c(cc2[nH]c1=O)OCCO3)C(=S)NCCCOC	46*	4	2	4	11	-3
COc1ccc(/C=C/c2ccc3c(Br)ccc(O)c3n2)cc1	-5	9	-1	-2	18	15
Cc1ccnc(N2C(=O)c3cccc4c([N+](=O)[O-])ccc(c34)C2=O)c1	45*	-38	1	-25	-79	9
O=C(O)CC/C(=N\NC(=O)c1ccccc1)c1cccs1	8	1	0	8	2	12
CCCC(CCC)C(=O)Nc1cccc(-c2cn3c(n2)SCC3)c1	0	38*	1	-4	-9	10
COc1ccc(-c2cc(C(=O)N3CCN(c4ncccn4)CC3)c3ccccc3n2)c(OC)c1	32	4	0	-2	-12	9
COc1ccc(N2CCN(C(=O)c3cn(C)c(=O)c4c3c3ccccc3n4C)CC2)cc1	-4	-5	0	0	-2	41
C[C@@H](C(=O)NC1CCN(Cc2ccccc2)CC1)N1C(=O)N2CCc3c([nH]c4ccccc34)[C@@]2(C)C1=O	-4	5	-1	2	1	16
CN(CCNC(=O)c1c[nH]c2c1ccc1ccccc12)CCNC(=O)c1c[nH]c2c1ccc1ccccc12	/	0	0	4	15	/
CCCCCc1c(C)nc(Nc2ccccc2)[nH]c1=O	9	-3	7.8*	2	3	-1
CCCCCCNc1ccc(C(=O)OCC)cc1	8	-4	0	124*	13	/
O=C(c1cccs1)N1CCC(Cc2ccccc2)CC1	-12	-9	0	-1	-10	17
c1ccc(-c2nccc(-c3ccc(-n4cnc5ccccc54)cc3)n2)cc1	-38	-2	-1	73*	1	-3
Cc1cc(C)cc(Cn2cc(CN3CC(N4CCN(Cc5ccccc5F)CC4)CS3(=O)=O)nn2)c1 (centres undefined)	-4	-1	0	-4	/	/
